# Active and inactive are the calls of the source.
# Columns and labels:
# [1] = Cytotoxicity against human A549 cells assessed as reduction in cell viability after 48 hrs by CCK8 assay; assay type: cell-based
# Influenza A virus [2] = assay: Antiviral activity against Influenza A virus A/WSN/33(H1N1) infected in HEK293T-Gluc cells pretreated for 2 hrs followed by viral infection and measured after 24 hrs by Gaussia luciferase reporter gene assay; assay type: functional, organism-based; conditions: A/WSN/1933(H1N1), HEK-293T
# Summary of the method: (§1)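 Reporter cells were HEK293T cells stably transfected with pLenti6-Gluc, which constitutively expresses negative-strand Gaussia luciferase RNA that becomes positive-strand on IAV infection. Cells were infected with A/WSN/33 or A/PR/8/1934 (H1N1). Antiviral activity was read as Gluc signal, and IC50 values were derived. Ribavirin served as positive control.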
# [3] = Cytotoxicity against human HEK293T cells assessed as reduction in cell viability after 48 hrs by CCK8 assay; assay type: cell-based, HEK-293T
# [4] = Selectivity index, ratio of CC50 for human HEK293T cells to IC50 for Influenza A virus A/WSN/33(H1N1) infected in HEK293T-Gluc cells; assay type: toxicity, cell-based; conditions: read-out: Ratio CC50/IC50
# Influenza A virus [5] = assay: Antiviral activity against Influenza A virus A/PR/8/34 (H1N1) infected in HEK293T-Gluc cells pretreated for 2 hrs followed by viral infection and measured after 24 hrs by Gaussia luciferase reporter gene assay; assay type: functional, organism-based; conditions: A/Puerto Rico/8/1934(H1N1), HEK-293T; summary of the method: as §1
# Influenza A virus [6] = assay: Antiviral activity against Influenza A virus A/WSN/33(H1N1) infected in HEK293T-Gluc cells assessed as inhibition of virus infection at 10 uM pretreated for 2 hrs followed by viral infection and measured after 24 hrs by Gaussia luciferase reporter gene assay; assay type: functional; conditions: A/WSN/1933(H1N1), HEK-293T, time 26 hrs
# Summary of the method: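 A single-concentration screen at 10 μM was run against A/WSN/33 (H1N1) in HEK293T-Gluc reporter cells. These cells carry a stably transfected pLenti6-Gluc construct expressing negative-strand Gaussia luciferase RNA that is converted to positive strand upon infection. Inhibition ratio of infection was read from Gluc activity.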
# Influenza A virus [7] = assay: Antiviral activity against Influenza A virus A/WSN/33(H1N1)) infected in A549 cells assessed as inhibition of virus replication at early stage at 2.5 uM after 2 to 4 hrs post infection by time of addition assay; assay type: functional, organism-based; conditions: A/WSN/1933(H1N1), time 2-4 hrs
# Summary of the method: (§2)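 For time-of-addition, A549 cells were inoculated with single-cycle A/WSN/33 (H1N1) virus at MOI 0.2, and compound was added at 2.5 μM. Viral yield was measured as Gluc activity at 11 h post-infection. DMSO served as negative control and ribavirin (30 μM) as positive control.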
# Influenza A virus [8] = assay: Antiviral activity against Influenza A virus A/WSN/33(H1N1)) infected in A549 cells assessed as reduction in viral yield at 2.5 uM preincubated before viral infection by time of addition assay; assay type: functional, organism-based; conditions: A/WSN/1933(H1N1); summary of the method: as §2
# Influenza A virus [9] = assay: Antiviral activity against Influenza A virus A/WSN/33(H1N1) infected in HEK293T cells co-transfected with NP/PA/PB1/PB2/pol-LUC/SV40-Renilla assessed as inhibition of viral RNA transcription and replication after 24 hrs by mini-genome replicon system based luciferase assay; assay type: functional, organism-based; conditions: A/WSN/1933(H1N1), dose 1.25-2.5 µM
# Summary of the method: (§3)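 In the mini-genome replicon assay, HEK293T cells were transfected with pCAGGS plasmids encoding PB2, PB1, PA and NP, plus pol-LUC and SV40-Renilla, with or without compound (1.25 or 2.5 μM). Firefly and Renilla luciferase were measured 24 h post-transfection and compared against negative control (p<0.01 threshold).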
# Influenza A virus [10] = assay: Antiviral activity against Influenza A virus A/WSN/33(H1N1) infected in HEK293T cells co-transfected with NP/PA/PB1/PB2/pol-LUC/SV40-Renilla assessed as inhibition of viral RNA transcription and replication at 2.5 uM after 24 hrs by mini-genome replicon system based luciferase assay; assay type: functional, A/WSN/1933(H1N1); parameters: scale not given: the % may be the effect or the level left; summary of the method: as §3
# [11] = Elimination rate constant in Sprague-Dawley rat at 1.25 mg/kg, iv measured up to 24 hrs by HPLC analysis; assay type: ADME, organism-based; conditions: in vivo
# Summary of the method: (§4)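 Male Sprague-Dawley rats (n = 3 per route) received a single intravenous dose (1.25 mg/kg) or a single oral dose (25 mg/kg). Plasma concentrations were followed over time, and PK parameters were derived from them. Values are reported as mean ± deviation.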
# [12] = Elimination rate constant in Sprague-Dawley rat at 25 mg/kg, po measured up to 24 hrs by HPLC analysis; assay type: ADME, organism-based; conditions: in vivo; summary of the method: as §4
# [13] = Half life in Sprague-Dawley rat at 1.25 mg/kg, iv measured up to 24 hrs by HPLC analysis; assay type: ADME, organism-based; conditions: in vivo; summary of the method: as §4
# [14] = Half life in Sprague-Dawley rat at 25 mg/kg, po measured up to 24 hrs by HPLC analysis; assay type: ADME, organism-based; conditions: in vivo; summary of the method: as §4
# [15] = Tmax in Sprague-Dawley rat at 25 mg/kg, po measured up to 24 hrs by HPLC analysis; assay type: ADME, organism-based; conditions: in vivo; summary of the method: as §4
# [16] = Cmax in Sprague-Dawley rat at 1.25 mg/kg, iv measured up to 24 hrs by HPLC analysis; assay type: ADME, organism-based; parameters: route intravenous, dose 1.25 mg/kg, time <=24; conditions: in vivo; summary of the method: as §4
# [17] = Cmax in Sprague-Dawley rat at 25 mg/kg, po measured up to 24 hrs by HPLC analysis; assay type: ADME, organism-based; parameters: route oral, dose 25 mg/kg, time <=24; conditions: in vivo; summary of the method: as §4
# [18] = Initial plasma concentration in Sprague-Dawley rat at 1.25 mg/kg, iv measured up to 24 hrs by HPLC analysis; assay type: ADME, organism-based; summary of the method: as §4
# [19] = AUC (0 to t) in Sprague-Dawley rat at 1.25 mg/kg, iv measured up to 24 hrs by HPLC analysis; assay type: ADME, organism-based; parameters: route intravenous, dose 1.25 mg/kg, time <=24; conditions: in vivo; summary of the method: as §4
# [20] = AUC (0 to t) in Sprague-Dawley rat at 25 mg/kg, po measured up to 24 hrs by HPLC analysis; assay type: ADME, organism-based; parameters: route oral, dose 25 mg/kg, time <=24; conditions: in vivo; summary of the method: as §4
# [21] = AUC (0 to infinity) in Sprague-Dawley rat at 1.25 mg/kg, iv measured up to 24 hrs by HPLC analysis; assay type: ADME, organism-based; parameters: route intravenous, dose 1.25 mg/kg, time <=24; conditions: in vivo; summary of the method: as §4
# [22] = AUC (0 to infinity) in Sprague-Dawley rat at 25 mg/kg, po measured up to 24 hrs by HPLC analysis; assay type: ADME, organism-based; parameters: route oral, dose 25 mg/kg, time <=24; conditions: in vivo; summary of the method: as §4
# [23] = AUMC (0 to t) in Sprague-Dawley rat at 1.25 mg/kg, iv measured up to 24 hrs by HPLC analysis; assay type: ADME, organism-based; conditions: in vivo; summary of the method: as §4
# [24] = AUMC (0 to t) in Sprague-Dawley rat at 25 mg/kg, po measured up to 24 hrs by HPLC analysis; assay type: ADME, organism-based; conditions: in vivo; summary of the method: as §4
# [25] = AUMC (0 to infinity) in Sprague-Dawley rat at 1.25 mg/kg, iv measured up to 24 hrs by HPLC analysis; assay type: ADME, organism-based; conditions: in vivo; summary of the method: as §4
# [26] = AUMC (0 to infinity) in Sprague-Dawley rat at 25 mg/kg, po measured up to 24 hrs by HPLC analysis; assay type: ADME, organism-based; conditions: in vivo; summary of the method: as §4
# [27] = Clearance in Sprague-Dawley rat at 1.25 mg/kg, iv measured up to 24 hrs by HPLC analysis; assay type: ADME, organism-based; conditions: in vivo; summary of the method: as §4
# [28] = Mean residence time in Sprague-Dawley rat at 1.25 mg/kg, iv measured up to 24 hrs by HPLC analysis; assay type: ADME, organism-based; conditions: in vivo; summary of the method: as §4
# [29] = Mean residence time in Sprague-Dawley rat at 25 mg/kg, po measured up to 24 hrs by HPLC analysis; assay type: ADME, organism-based; conditions: in vivo; summary of the method: as §4
# [30] = Volume of distribution at steady state in Sprague-Dawley rat at 1.25 mg/kg, iv measured up to 24 hrs by HPLC analysis; assay type: ADME, organism-based; conditions: in vivo, read-out: Vdss; summary of the method: as §4
# [31] = Oral bioavailability in Sprague-Dawley rat at 25 mg/kg measured up to 24 hrs by HPLC analysis; assay type: ADME, organism-based; conditions: in vivo; summary of the method: as §4
smiles,measurement,setting,value
O=C(CNc1nc(N2CCc3ccccc3C2)nc2ccccc12)NCc1ccccc1,CC50 at 48 h,[1],12.8 µM
same,IC50,Influenza A virus [2],6.84 µM
same,CC50 at 48 h,[3],29.4 µM
same,selectivity ratio,[4],4.3
same,IC50,Influenza A virus [5],0.12 µM
CCN(CC)c1nc(NCC(=O)NCc2ccccc2)c2ccccc2n1,CC50 at 48 h,[1],> 100 µM
same,IC50,Influenza A virus [2],5 µM
same,CC50 at 48 h,[3],> 100 µM
same,selectivity ratio,[4],> 20
same,IC50,Influenza A virus [5],5.8 µM
CCN(CC)c1nc(SCC(=O)Nc2ccccc2)c2ccccc2n1,CC50 at 48 h,[1],> 100 µM
same,IC50,Influenza A virus [2],7.18 µM
same,CC50 at 48 h,[3],> 100 µM
same,selectivity ratio,[4],> 13.9
same,IC50,Influenza A virus [5],1.69 µM
O=C(CNc1nc(N2CCCC2)nc2ccccc12)Nc1ccc2ccccc2c1,CC50 at 48 h,[1],4.77 µM
same,inhibition at 10 µM,Influenza A virus [6],99.8%
same,IC50,Influenza A virus [2],1.29 µM
same,CC50 at 48 h,[3],59.9 µM
same,selectivity ratio,[4],46.5
same,IC50,Influenza A virus [5],0.63 µM
same,Activity,Influenza A virus [7],Active
same,Activity,Influenza A virus [8],inactive
same,Activity,Influenza A virus [9],Dose-dependent effect
same,Activity,Influenza A virus [10],80%
same,k el at 24 h,[11],0.000286 s⁻¹
same,k el at 24 h,[12],8.89e-05 s⁻¹
same,half-life,[13],40.8 min
same,half-life,[14],135 min
same,Tmax,[15],19.8 min
same,Cmax,[16],58 ng/mL
same,Cmax,[17],78.6 ng/mL
same,C0 at 24 h,[18],80.8 ng/mL
same,AUC(0-t) at 24 h,[19],34.9 ng·h/mL
same,AUC(0-t) at 24 h,[20],157 ng·h/mL
same,AUC(0-inf),[21],39.2 ng·h/mL
same,AUC(0-inf),[22],183 ng·h/mL
same,AUMCt,[23],18 hr.hr.ng/ml
same,AUMCt,[24],313 hr.hr.ng/ml
same,AUMC,[25],30.6 hr.hr.ng/ml
same,AUMC,[26],553 hr.hr.ng/ml
same,clearance,[27],557 mL/min/kg
same,MRT,[28],47.4 min
same,MRT,[29],191 min
same,Vd,[30],26.6 L/kg
same,bioavailability,[31],22.5%
CCOc1ccc(NC(=O)CSc2c[nH]c3ccc(Br)cc23)cc1,CC50 at 48 h,[1],71.4 µM
same,inhibition at 10 µM,Influenza A virus [6],90.2%
same,IC50,Influenza A virus [2],4.18 µM
same,CC50 at 48 h,[3],44 µM
same,selectivity ratio,[4],10.5
same,IC50,Influenza A virus [5],0.33 µM
O=C(CNc1nc(N2CCCC2)nc2ccccc12)Nc1cc(Cl)cc(Cl)c1,CC50 at 48 h,[1],5.92 µM
same,IC50,Influenza A virus [2],9.04 µM
same,CC50 at 48 h,[3],15.9 µM
same,selectivity ratio,[4],1.75
same,IC50,Influenza A virus [5],0.95 µM
CN1CCN(c2nc(NCC(=O)NCc3ccccc3)c3ccccc3n2)CC1,IC50,Influenza A virus [2],11.5 µM
same,CC50 at 48 h,[3],> 100 µM
same,selectivity ratio,[4],> 8.72
O=C(CNc1nc(N2CCc3ccccc3C2)nc2ccccc12)Nc1ccc2ccccc2c1,IC50,Influenza A virus [2],3.43 µM
same,CC50 at 48 h,[3],> 100 µM
same,selectivity ratio,[4],> 29.1
